Measured values taken from ChEMBL document CHEMBL3046072, “Plant P5C reductase as a new target for aminomethylenebisphosphonates” (J Agric Food Chem, 2007).
pIC50, pKi: −log10 of the molar value.

What was measured:
[1] = target: T1, Pyrroline-5-carboxylate reductase (Arabidopsis thaliana) (UniProt P54904); assay: Inhibition of Arabidopsis thaliana P5C reductase catalytic activity assessed as inhibition of NADH oxidation at 340 nm OD at 0.2 mM by NADH oxidation assay; parameters: scale not given: the % may be the effect or the level left
T1 sequence (whole entry): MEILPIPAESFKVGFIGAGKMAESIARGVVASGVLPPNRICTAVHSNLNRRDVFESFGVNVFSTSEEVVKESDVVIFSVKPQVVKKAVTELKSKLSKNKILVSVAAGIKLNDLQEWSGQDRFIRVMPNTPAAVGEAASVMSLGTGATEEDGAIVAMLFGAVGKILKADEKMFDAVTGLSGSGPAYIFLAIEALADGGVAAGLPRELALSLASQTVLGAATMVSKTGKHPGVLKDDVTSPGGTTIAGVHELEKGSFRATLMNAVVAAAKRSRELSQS

[2] = target: 3-phosphoshikimate 1-carboxyvinyltransferase (Spinacia oleracea); assay: Inhibition of Spinacia oleracea (spinach) EPSP synthase activity; conditions: read-out: I50
[3] = target: T2, Pyrroline-5-carboxylate reductase (Arabidopsis thaliana, UniProt P54904); assay: Uncompetitive inhibition of Arabidopsis thaliana P5C reductase by Dixon plot
T2 sequence (P54904 whole entry): T1 sequence (whole entry)

[4] = target: 3-phosphoshikimate 1-carboxyvinyltransferase (Nicotiana tabacum); assay: Inhibition of EPSP synthase in Nicotiana tabacum (tobacco) cells; conditions: read-out: I50
[5] = target: T2, Pyrroline-5-carboxylate reductase; assay: Noncompetitive inhibition of Arabidopsis thaliana P5C reductase by Lineweaver-Burk plot in presence of NADPH
[6] = target: T2, Pyrroline-5-carboxylate reductase; assay: Noncompetitive inhibition of Arabidopsis thaliana P5C reductase by Lineweaver-Burk plot
[7] = target: T1, Pyrroline-5-carboxylate reductase (Arabidopsis thaliana); assay: Inhibition of Arabidopsis thaliana P5C reductase catalytic activity assessed as […] at 535 nm OD at 0.5 mM by P5C utilization assay; parameters: scale not given: the % may be the effect or the level left
Summary of the method: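 The partially purified Arabidopsis enzyme was run in the same Tris pH 8.0/MgCl2/DL-P5C/NADH mix with compound at 0.5 mM, at 35 °C. Aliquots taken every 40 s received Na acetate and 0.15% ninhydrin in acetic acid, then 10 min at 55 °C. Residual P5C was read at 535 nm (ε 4600 M⁻¹ cm⁻¹). At least three replicates; activity given as % of untreated control.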

[8] = target: T2, Pyrroline-5-carboxylate reductase; assay: Inhibition of Arabidopsis thaliana P5C reductase catalytic activity; conditions: read-out: I50
Summary of the method: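 P5C reductase partially purified from A. thaliana Columbia suspension-cultured cells by ammonium sulfate cut and two DEAE-Sephacel steps. Assay at 35 °C: 100 mM Tris-HCl pH 8.0, 0.1 mM MgCl2, 2 mM DL-P5C, 0.25 mM NADH. Read as NADH oxidation at 340 nm, or as P5C loss by ninhydrin at 535 nm. Inhibitor neutralised to pH 7.4, tested over 0.010–5 mM. I50 from regression of % control activity versus log concentration.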

Row | SMILES | Activity [1] | Activity [7] | further results
1 | O=P(O)(O)C(Nc1cc(Cl)cc(Cl)c1)P(=O)(O)O [(3,5-DICHLOROPHENYLAMINO)METHYLENEDIPHOSPHONIC ACID] | 37.7% | 28% | pIC50 [2]: 4.52; pKi [3]: 4.99; pIC50 [4]: 4.52; pKi [5]: 3.64; pKi [6]: 3.70
2 | O=P(O)(O)C(Nc1ccccn1)P(=O)(O)O | 114% | 104% | 
3 | Cc1ccnc(NC(P(=O)(O)O)P(=O)(O)O)c1 | 106% | 106% | 
4 | O=P(O)(O)C(NCc1ccccn1)P(=O)(O)O | 118% | 92.9% | 
5 | O=P(O)(O)C(Nc1ccncc1)P(=O)(O)O | 115% | 101% | 
6 | O=P(O)(O)C(NCCc1ccc(O)cc1)P(=O)(O)O | 105% | 94.4% | 
7 | O=P(O)(O)C(NC1CCCCC1)P(=O)(O)O | 108% | 93.8% | 
8 | Cc1ccccc1CNC(P(=O)(O)O)P(=O)(O)O | 109% | 96.9% | 
9 | O=P(O)(O)C(Nc1ncccn1)P(=O)(O)O | 110% | 91.7% | 
10 | O=P(O)(O)C(Nc1ccccc1)P(=O)(O)O | 98.3% | 114% | 
11 | O=C(O)c1cccc(NC(P(=O)(O)O)P(=O)(O)O)c1 | 95% | 92.4% | 
12 | O=P(O)(O)C(Nc1ncc(Cl)cc1Cl)P(=O)(O)O | 105% | 97% | 
13 | O=P(O)(O)C(NCc1ccccc1)P(=O)(O)O | 98.5% | 100% | 
14 | Cc1nc(NC(P(=O)(O)O)P(=O)(O)O)c(Br)cc1Br | 66.1% | 54.8% | pIC50 [8]: 3.52
15 | O=[N+]([O-])c1cccc(NC(P(=O)(O)O)P(=O)(O)O)c1 | 102% | 96.4% | 
16 | O=P(O)(O)C(Nc1ccnc(Cl)c1)P(=O)(O)O | 91.2% | 97.9% | 
17 | NC(P(=O)(O)O)P(=O)(O)O [AMINOMETHYLENEBISPHOSPHONIC ACID] | 106% | 84.6% | pIC50 [8]: 4.36
18 | Cc1ccc(NC(P(=O)(O)O)P(=O)(O)O)cc1 | 110% | 98.2% | 
19 | O=P(O)(O)C(Nc1cccnc1)P(=O)(O)O | 109% | 102% | 
20 | O=C(O)c1cccnc1NC(P(=O)(O)O)P(=O)(O)O | 96.3% | 94.1% | 
21 | O=P(O)(O)C(Nc1ccc(Br)cn1)P(=O)(O)O | 104% | 100% | 
22 | O=P(O)(O)C(Nc1ncc(Br)cc1Br)P(=O)(O)O | 92% | 99.8% | 
23 | O=P(O)(O)C(Nc1ccc(I)cn1)P(=O)(O)O | 106% | 89.9% | 
24 | Cc1cccc(NC(P(=O)(O)O)P(=O)(O)O)n1 | 88.7% | 103% | 
25 | O=P(O)(O)C(Nc1ccc(Cl)nc1)P(=O)(O)O | 99.4% | 94.9% | 
26 | O=P(O)(O)C(Nc1ccc(Cl)cn1)P(=O)(O)O | 101% | 92.4% | 
